ChEMBL document CHEMBL4627381, “Licochalcone A Selectively Resensitizes ABCG2-Overexpressing Multidrug-Resistant Cancer Cells to Chemotherapeutic Drugs” (J Nat Prod, 2020)

Assays:
[1] = system: S1; assay: Induction of apoptosis in human S1 cells assessed as viable cells at 10 uM incubated for 48 hrs in presence of topotecan by annexin V/propidium iodide staining based flow cytometry (reference value: 94.1%); type: functional; settings: S1, 48 h, read-out: Activity
[2] = target: T1, Broad substrate specificity ATP-binding cassette transporter ABCG2 (Homo sapiens, UniProt Q9UNQ0); assay: Reversal of ABCG2 (unknown origin)-mediated multidrug resistance in human H460-MX20 cells assessed as fold change in mitoxantrone IC50 at 3 uM after 72 hrs by MTT assay relative to mitoxantrone IC50; type: cell-based
T1 sequence (Q9UNQ0 whole entry): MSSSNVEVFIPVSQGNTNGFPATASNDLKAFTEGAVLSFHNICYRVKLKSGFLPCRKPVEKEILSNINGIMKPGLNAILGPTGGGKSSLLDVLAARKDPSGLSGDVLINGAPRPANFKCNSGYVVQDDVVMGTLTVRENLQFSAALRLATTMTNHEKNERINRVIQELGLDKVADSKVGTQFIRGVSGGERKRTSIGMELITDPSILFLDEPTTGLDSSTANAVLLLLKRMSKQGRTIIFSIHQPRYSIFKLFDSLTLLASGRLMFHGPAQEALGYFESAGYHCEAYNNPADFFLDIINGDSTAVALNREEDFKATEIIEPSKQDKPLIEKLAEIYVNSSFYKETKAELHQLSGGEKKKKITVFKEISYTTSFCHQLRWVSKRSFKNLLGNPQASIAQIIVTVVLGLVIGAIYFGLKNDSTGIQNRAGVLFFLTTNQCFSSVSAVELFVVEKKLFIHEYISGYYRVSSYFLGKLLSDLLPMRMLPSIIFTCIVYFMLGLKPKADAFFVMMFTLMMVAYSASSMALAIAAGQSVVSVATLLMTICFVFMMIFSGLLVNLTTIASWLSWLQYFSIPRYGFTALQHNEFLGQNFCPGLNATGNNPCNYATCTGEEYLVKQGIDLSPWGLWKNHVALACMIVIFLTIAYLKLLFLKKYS
How it was run: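 Cells held drug-free 7 days, seeded at 5000 per well for 24 h, then exposed 72 h to mitoxantrone or topotecan dilutions with DMSO (≤0.5%), LCA 0.5–3.0 μM, or Ko143 1.0 μM. Viability was read by MTT. IC50 came from fitted dose-response curves of three independent experiments. Fold-reversal = IC50 without modulator divided by IC50 with modulator.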

[3] = system: S1; assay: Effect on mitoxantrone-induced cytotoxicity against human S1 cells assessed as fold change in mitoxantrone IC50 at 1 uM after 72 hrs by MTT assay relative to mitoxantrone IC50; type: functional
How it was run: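 Parental S1 colon and H460 lung cancer cells were exposed for 72 h to a mitoxantrone or topotecan concentration series, with or without modulator at 0.5–3.0 μM, and read by MTT. Fold-reversal is IC50 without modulator divided by IC50 with modulator, taken from dose-response curves of three independent experiments.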

[4] = target: T1, Broad substrate specificity ATP-binding cassette transporter ABCG2; assay: Reversal of ABCG2 (unknown origin)-mediated multidrug resistance in human S1-M1-80 cells assessed as fold-change in topotecan IC50 at 1 uM after 72 hrs by MTT assay relative to topotecan IC50; type: cell-based; settings: s1-m1-80, 72 h
How it was run: (§1)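 MTT readout in S1-M1-80 colon cancer cells (mitoxantrone-selected, held in 80 μM mitoxantrone, then drug-free 7 days before assay). Cells were seeded at 5000/well for 24 h, then given increasing mitoxantrone or topotecan with DMSO or non-toxic modulator for 72 h at 37 °C. IC50 came from fitted dose-response curves (at least three independent experiments). Fold-reversal = IC50 without modulator ÷ IC50 with modulator.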

[5] = target: T1, Broad substrate specificity ATP-binding cassette transporter ABCG2; assay: Reversal of ABCG2 (unknown origin)-mediated multidrug resistance in human S1-M1-80 cells assessed as fold-change in topotecan IC50 at 2 uM after 72 hrs by MTT assay relative to topotecan IC50; type: cell-based; settings: s1-m1-80, 72 h; how it was run: as §1
[6] = target: T1, Broad substrate specificity ATP-binding cassette transporter ABCG2; assay: Modulation of ABCG2 (unknown origin) expressed in High Five insect cell vesicle membrane assessed as stimulation of ATPase activity after 20 mins by colorimetric assay
How it was run: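 Membrane vesicles from ABCG2-expressing High Five cells were incubated with LCA (0–390 μM) at 37 °C for 20 min in 50 mM MES-Tris pH 6.8 with ouabain, DTT, NaN3, EGTA and KCl, ±0.3 mM vanadate. Liberated Pi was read by molybdate/ascorbate colorimetry at 880 nm. Vi-sensitive activity = activity minus activity with vanadate; mean ± SD of three experiments.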

C=CC(C)(C)c1cc(/C=C/C(=O)c2ccc(O)cc2)c(OC)cc1O [LICOAGROCHACONE A]
viability at 10 µM [1]: 44.1% | fold change (FC) [2]: 16.6 | fold change (FC) [3]: 1.1 | fold change (FC) [4]: 16.6 | fold change (FC) [5]: 24.7 | EC50 [6]: 14 µM | Activity ([6]; human, 20 min): Dose-dependent effect
